These results are taken from ChEMBL document CHEMBL5661979, “Pharmacological inhibition of BMK1 suppresses tumor growth through promyelocytic leukemia protein” (Cancer Cell, 2010).

In data set [1] the target is Microtubule-associated serine/threonine-protein kinase 3 (Homo sapiens, UniProt O60307). The experiment in a line: Inhibition of MAST3 in human HeLa cells lysate pre incubated for 15 mins followed by ATP acyl phosphate probe addition and measured after 10 mins by LC-MS/MS analysis. Type of data set: subcellular.
Microtubule-associated serine/threonine-protein kinase 3, sequence (O60307 whole entry): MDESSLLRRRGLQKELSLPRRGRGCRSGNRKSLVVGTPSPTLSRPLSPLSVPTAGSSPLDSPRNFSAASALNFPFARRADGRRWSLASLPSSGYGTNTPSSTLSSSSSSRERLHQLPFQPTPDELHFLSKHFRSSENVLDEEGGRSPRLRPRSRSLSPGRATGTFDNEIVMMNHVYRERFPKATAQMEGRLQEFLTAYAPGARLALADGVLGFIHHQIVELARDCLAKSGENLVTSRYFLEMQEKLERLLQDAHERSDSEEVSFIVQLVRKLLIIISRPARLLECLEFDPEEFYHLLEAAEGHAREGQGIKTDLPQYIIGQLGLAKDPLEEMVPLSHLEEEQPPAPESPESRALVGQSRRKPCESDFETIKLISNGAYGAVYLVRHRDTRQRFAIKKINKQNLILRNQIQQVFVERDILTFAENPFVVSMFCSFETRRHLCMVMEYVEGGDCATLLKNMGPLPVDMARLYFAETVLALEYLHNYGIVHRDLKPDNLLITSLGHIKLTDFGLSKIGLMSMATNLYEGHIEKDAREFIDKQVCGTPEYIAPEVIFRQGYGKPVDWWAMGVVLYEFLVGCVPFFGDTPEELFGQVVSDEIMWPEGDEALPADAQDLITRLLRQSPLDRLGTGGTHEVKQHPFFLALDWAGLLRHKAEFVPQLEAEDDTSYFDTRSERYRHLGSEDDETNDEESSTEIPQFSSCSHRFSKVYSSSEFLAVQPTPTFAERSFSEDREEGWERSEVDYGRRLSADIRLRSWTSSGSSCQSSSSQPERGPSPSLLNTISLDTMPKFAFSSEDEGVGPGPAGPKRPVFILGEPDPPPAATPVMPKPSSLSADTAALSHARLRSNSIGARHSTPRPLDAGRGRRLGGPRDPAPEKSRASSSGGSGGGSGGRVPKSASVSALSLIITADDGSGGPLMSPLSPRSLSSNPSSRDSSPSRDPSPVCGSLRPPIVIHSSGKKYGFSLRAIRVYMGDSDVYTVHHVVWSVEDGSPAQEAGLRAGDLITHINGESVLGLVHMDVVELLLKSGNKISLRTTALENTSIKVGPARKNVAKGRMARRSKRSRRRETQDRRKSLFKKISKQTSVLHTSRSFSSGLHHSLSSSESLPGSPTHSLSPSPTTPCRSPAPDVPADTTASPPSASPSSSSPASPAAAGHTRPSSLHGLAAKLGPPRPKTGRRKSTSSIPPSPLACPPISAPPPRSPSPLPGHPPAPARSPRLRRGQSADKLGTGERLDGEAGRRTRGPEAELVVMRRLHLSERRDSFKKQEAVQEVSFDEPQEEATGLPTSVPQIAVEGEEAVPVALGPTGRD
Data set [2] in a line: Inhibition of MST4/YSK1 in human HeLa cells lysate pre incubated for 15 mins followed by ATP acyl phosphate probe addition and measured after 10 mins by LC-MS/MS analysis. Type of data set: subcellular.
Data set [3] has as its target Serine/threonine-protein kinase Nek1 (Homo sapiens, UniProt Q96PY6). Nature of the data set: Inhibition of NEK1 in human HeLa cells lysate pre incubated for 15 mins followed by ATP acyl phosphate probe addition and measured after 10 mins by LC-MS/MS analysis. Type of data set: subcellular.
Data set [4] addresses Rho-associated protein kinase (Homo sapiens, UniProt O75116+Q13464). The experiment in a line: Inhibition of ROCK1/2 in human HeLa cells lysate pre incubated for 15 mins followed by ATP acyl phosphate probe addition and measured after 10 mins by LC-MS/MS analysis. Type of data set: subcellular.
The target in data set [5] is T1, Serine/threonine-protein kinase Sgk3 (Homo sapiens, UniProt Q96BR1).
T1 sequence (Q96BR1 whole entry): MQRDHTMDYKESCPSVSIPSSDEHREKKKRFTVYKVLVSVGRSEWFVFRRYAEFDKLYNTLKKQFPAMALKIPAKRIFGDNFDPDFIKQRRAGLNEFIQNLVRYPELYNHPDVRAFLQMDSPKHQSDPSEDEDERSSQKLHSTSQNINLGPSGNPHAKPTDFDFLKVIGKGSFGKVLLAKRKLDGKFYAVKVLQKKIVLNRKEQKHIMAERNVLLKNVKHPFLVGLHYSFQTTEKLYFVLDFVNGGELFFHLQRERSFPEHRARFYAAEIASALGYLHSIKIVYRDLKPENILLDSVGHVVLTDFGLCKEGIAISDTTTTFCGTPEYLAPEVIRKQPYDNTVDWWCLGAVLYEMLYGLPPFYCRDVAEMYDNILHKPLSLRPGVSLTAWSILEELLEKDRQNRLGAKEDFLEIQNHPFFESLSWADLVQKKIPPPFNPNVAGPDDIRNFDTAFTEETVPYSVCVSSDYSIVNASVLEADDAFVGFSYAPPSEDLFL
The experiment in a line: Inhibition of SGK3 K2 site in human HeLa cells lysate pre incubated for 15 mins followed by ATP acyl phosphate probe addition and measured after 10 mins by LC-MS/MS analysis. Type of data set: subcellular.

Data set [6] deals with Serine-protein kinase ATM (Homo sapiens, UniProt Q13315). Nature of the data set: Inhibition of ATM in human HeLa cells lysate pre incubated for 15 mins followed by ADP acyl phosphate probe addition and measured after 10 mins by LC-MS/MS analysis. Type of data set: subcellular. The procedure, abridged:
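KiNativ-type profiling in HeLa lysate (5 mg/mL total protein). Lysate preincubated 15 min with inhibitor at 50, 10, 2, 0.8 or 0 μM, then ATP or ADP acylphosphate probe added (5 μM final) for 10 min. Reaction stopped with urea and analysed by targeted MS, using up to four fragment ions per kinase peptide-probe conjugate. % inhibition calculated against untreated lysate. Duplicate reactions.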

Data set [7] deals with Phosphorylase b kinase gamma catalytic chain, liver/testis isoform (Homo sapiens, UniProt P15735). The experiment in a line: Inhibition of PHKg2 in human HeLa cells lysate pre incubated for 15 mins followed by ADP acyl phosphate probe addition and measured after 10 mins by LC-MS/MS analysis. Type of data set: subcellular.
Phosphorylase b kinase gamma catalytic chain, liver/testis isoform, sequence (P15735 whole entry, canonical isoform): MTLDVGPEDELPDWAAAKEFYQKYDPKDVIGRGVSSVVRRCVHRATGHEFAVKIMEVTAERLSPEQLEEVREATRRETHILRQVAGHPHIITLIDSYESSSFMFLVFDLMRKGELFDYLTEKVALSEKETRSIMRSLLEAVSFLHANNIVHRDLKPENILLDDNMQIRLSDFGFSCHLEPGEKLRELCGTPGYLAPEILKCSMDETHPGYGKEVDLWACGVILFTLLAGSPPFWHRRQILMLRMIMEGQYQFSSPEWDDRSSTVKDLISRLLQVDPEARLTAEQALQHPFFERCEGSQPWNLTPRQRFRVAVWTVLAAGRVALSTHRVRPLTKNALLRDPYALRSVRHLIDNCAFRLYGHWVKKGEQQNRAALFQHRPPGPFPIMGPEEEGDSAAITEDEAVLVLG
Data set [8] addresses Protein kinase C iota type (Homo sapiens, UniProt P41743). The experiment in a line: Inhibition of PKCiota in human HeLa cells lysate pre incubated for 15 mins followed by ADP acyl phosphate probe addition and measured after 10 mins by LC-MS/MS analysis. Type of data set: subcellular.
Data set [9] can be described thus: Inhibition of PRKX/PRKY in human HeLa cells lysate pre incubated for 15 mins followed by ADP acyl phosphate probe addition and measured after 10 mins by LC-MS/MS analysis. Type of data set: subcellular.
Data set [10] addresses Calcium/calmodulin-dependent protein kinase kinase 1 (Homo sapiens, UniProt Q8N5S9). Nature of the data set: Inhibition of CAMKK1 in human HeLa cells lysate at 2 uM pre incubated for 15 mins followed by ADP acyl phosphate probe addition and measured after 10 mins by LC-MS/MS analysis relative to control. The conditions noted are these: time 25.0 min. Type of data set: subcellular. The procedure, abridged:
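KiNativ profiling in HeLa lysate (5 mg/mL total protein). Lysate incubated 15 min with inhibitor at 50, 10, 2, 0.8 or 0 μM. ATP or ADP acylphosphate probe then added (5 μM final) and reacted 10 min. Reaction stopped with urea and analysed by targeted MS, using up to four fragment ions per kinase peptide-probe conjugate. % inhibition taken against untreated lysate. Run in duplicate.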

Data set [11] deals with T2, Scaffold protein ILK (Homo sapiens) (UniProt Q13418).
T2 sequence (whole entry): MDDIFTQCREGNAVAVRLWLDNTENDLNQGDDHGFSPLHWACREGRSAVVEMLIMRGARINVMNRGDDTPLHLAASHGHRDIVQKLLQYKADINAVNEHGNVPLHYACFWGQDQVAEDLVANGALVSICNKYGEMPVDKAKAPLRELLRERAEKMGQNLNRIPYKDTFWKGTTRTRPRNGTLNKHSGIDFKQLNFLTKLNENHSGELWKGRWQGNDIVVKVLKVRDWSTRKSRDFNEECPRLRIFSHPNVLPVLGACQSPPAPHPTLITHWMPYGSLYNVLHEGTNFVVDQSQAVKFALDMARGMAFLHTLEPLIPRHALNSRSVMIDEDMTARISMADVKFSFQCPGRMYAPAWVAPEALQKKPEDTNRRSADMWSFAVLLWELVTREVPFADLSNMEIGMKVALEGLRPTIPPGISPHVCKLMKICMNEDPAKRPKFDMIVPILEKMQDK
Nature of the data set: Inhibition of ILK in human HeLa cells lysate at 10 uM pre incubated for 15 mins followed by ATP acyl phosphate probe addition and measured after 10 mins by LC-MS/MS analysis relative to control. Type of data set: subcellular. The note with it: time 25.0 min.

For data set [12], the target named is STE20-like serine/threonine-protein kinase (Homo sapiens, UniProt Q9H2G2). The experiment in a line: Inhibition of SLK in human HeLa cells lysate at 2 uM pre incubated for 15 mins followed by ATP acyl phosphate probe addition and measured after 10 mins by LC-MS/MS analysis relative to control. Type of data set: subcellular. The conditions noted are these: time 25.0 min.
STE20-like serine/threonine-protein kinase, sequence (Q9H2G2 whole entry, looked up): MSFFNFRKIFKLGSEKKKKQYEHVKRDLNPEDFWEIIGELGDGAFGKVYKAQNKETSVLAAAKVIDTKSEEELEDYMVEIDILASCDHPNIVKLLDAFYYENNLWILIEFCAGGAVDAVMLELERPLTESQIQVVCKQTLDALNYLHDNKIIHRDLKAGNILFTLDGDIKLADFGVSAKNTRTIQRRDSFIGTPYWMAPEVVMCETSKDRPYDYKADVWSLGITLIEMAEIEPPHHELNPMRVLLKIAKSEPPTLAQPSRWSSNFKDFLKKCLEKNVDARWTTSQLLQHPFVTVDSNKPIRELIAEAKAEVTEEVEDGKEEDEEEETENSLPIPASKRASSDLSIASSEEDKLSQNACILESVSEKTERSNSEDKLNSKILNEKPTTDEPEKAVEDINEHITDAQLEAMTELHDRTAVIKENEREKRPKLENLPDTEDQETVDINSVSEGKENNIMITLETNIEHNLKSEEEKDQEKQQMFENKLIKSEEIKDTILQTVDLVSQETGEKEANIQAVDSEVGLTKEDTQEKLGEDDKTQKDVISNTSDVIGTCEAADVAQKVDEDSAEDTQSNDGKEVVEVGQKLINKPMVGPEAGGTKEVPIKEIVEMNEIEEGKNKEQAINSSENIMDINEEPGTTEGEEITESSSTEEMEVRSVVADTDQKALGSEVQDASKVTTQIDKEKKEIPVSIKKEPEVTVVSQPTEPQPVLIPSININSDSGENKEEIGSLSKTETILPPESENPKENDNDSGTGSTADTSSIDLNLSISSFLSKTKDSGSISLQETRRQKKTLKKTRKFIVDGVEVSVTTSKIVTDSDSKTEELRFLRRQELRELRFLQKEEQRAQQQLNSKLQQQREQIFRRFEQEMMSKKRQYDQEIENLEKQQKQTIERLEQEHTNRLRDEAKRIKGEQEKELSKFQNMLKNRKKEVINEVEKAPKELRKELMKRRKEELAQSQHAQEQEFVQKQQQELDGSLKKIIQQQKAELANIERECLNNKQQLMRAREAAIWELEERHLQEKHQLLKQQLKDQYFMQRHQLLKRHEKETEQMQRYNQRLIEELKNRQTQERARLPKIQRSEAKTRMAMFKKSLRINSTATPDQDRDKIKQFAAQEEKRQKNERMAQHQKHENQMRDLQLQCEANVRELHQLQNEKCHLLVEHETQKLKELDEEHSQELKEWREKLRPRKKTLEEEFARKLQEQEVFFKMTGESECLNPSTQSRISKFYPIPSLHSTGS

A short description of data set [13]: Toxicity in C57Bl/6 mouse assessed as effect on glucose level at 50 mg/kg, ip for 14 days (reference value: 181 mg/dl). Type of data set: organism-based. The note with it: in vivo, 336 h, time 14 day.

Calcium/calmodulin-dependent protein kinase kinase 1, sequence (Q8N5S9 whole entry, looked up, the tested form may be a part): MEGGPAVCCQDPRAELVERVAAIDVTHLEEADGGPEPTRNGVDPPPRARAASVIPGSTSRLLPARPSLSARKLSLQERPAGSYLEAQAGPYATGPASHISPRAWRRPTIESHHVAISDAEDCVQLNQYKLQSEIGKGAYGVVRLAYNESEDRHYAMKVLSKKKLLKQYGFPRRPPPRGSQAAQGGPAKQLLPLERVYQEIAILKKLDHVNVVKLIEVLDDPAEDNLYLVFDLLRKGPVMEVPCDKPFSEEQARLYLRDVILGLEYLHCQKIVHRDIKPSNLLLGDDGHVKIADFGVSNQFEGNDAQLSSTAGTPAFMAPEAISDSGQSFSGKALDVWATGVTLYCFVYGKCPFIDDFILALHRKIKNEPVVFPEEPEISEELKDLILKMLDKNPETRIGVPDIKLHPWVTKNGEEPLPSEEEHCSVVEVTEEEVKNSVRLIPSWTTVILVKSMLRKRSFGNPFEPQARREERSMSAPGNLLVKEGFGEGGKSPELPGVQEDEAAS
Serine/threonine-protein kinase Nek1, sequence (Q96PY6 whole entry): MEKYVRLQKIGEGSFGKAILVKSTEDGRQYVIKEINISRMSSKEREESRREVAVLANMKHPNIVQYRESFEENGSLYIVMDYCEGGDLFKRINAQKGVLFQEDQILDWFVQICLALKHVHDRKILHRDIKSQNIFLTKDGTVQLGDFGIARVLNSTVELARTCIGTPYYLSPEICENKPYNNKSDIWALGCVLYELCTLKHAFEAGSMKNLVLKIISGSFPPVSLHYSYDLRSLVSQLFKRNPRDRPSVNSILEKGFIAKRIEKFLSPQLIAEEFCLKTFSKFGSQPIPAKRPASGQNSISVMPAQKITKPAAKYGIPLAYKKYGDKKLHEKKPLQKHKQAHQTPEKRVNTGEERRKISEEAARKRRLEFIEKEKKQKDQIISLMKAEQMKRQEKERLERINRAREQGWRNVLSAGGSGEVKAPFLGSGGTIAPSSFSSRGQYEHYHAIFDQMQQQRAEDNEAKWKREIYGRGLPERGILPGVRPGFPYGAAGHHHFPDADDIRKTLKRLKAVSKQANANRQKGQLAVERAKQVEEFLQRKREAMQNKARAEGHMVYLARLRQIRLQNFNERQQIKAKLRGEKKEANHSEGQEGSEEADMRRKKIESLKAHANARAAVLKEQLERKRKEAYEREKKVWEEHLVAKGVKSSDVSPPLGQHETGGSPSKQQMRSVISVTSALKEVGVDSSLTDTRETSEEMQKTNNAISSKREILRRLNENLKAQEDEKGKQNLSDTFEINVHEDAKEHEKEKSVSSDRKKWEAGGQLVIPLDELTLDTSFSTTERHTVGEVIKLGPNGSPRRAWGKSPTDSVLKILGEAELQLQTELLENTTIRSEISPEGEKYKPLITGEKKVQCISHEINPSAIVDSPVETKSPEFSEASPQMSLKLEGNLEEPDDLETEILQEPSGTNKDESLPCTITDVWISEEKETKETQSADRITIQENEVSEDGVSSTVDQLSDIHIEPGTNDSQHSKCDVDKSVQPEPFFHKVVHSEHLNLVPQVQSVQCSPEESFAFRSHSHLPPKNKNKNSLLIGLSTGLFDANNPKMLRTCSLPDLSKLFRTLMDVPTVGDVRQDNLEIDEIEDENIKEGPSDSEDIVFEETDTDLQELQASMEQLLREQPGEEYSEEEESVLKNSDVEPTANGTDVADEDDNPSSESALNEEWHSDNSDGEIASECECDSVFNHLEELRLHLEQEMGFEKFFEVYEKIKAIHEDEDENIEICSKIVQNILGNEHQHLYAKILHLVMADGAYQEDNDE

As usually defined, the IC50 is the concentration needed to halve the response being measured. Lower therefore signals greater potency. The term inhibition denotes the change of the read-out against control, counted positive when it falls. For `CCOc1cc(N2CCC(O)CC2)ccc1Nc1ncc2c(n1)N(C)c1ccccc1C(=O)N2C`, the IC50 in data set [1], in data set [2], in [3], in data set [4], in data set [5] and in data set [6] was > 50 µM in each case. Besides, the IC50 in data set [7], in data set [8] and in data set [9] was > 50 µM in each case. Further, the figures for the inhibition in data set [10], in [11] and in data set [12] were -5.2%, 13.3% and -6.5%, respectively. Further, the Activity in data set [13] amounted to 126 mg/dL.
